Source: publication PMC3466390 (Biomaterials, 2012)
“Also recorded” adds a separate entry of the source.

Assays:
E. coli [1] = assay: Atomic force microscopy imaging of bacteria on gel; assay type: cell-based, Escherichia coli; conditions: 2 wt% hydrogel, 2 h incubation, 37°C
[2] = system: human red blood cells (hRBCs); assay type: cell-based
[3] = Oscillatory rheology of hydrogels; assay type: physicochemical; conditions: 1 wt% gel, 0.2% strain
Summary of the method: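 A 2 wt% peptide solution in chilled water was mixed with an equal volume of BTP (100 mM, 300 mM NaCl, pH 7.4). It was loaded on a 25 mm parallel plate at 5°C with a 0.5 mm gap, then ramped to 37°C over 100 s. G′ and G″ were followed by a 1 h time sweep at 6 rad/s and 0.2% strain. For recovery, 1000% strain was applied for 30 s at 6 rad/s, followed by a second 1 h sweep.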

P. aeruginosa = assay type: cell-based
[4] = system: P. aeruginosa (ATCC 27853); assay: Antibacterial assay on hydrogel surfaces; assay type: cell-based, Pseudomonas aeruginosa; conditions: 10^5 CFU/dm^2, 24 h, 37°C, n=3
Summary of the method: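 Peptide stocks in sterile water were mixed 1:1 with BTP (100 mM, 300 mM NaCl, pH 7.4) to gel, held 3 h at 37°C, then equilibrated overnight under BTP (50 mM, 150 mM NaCl, pH 7.4), which was then removed. Blood-agar-grown bacteria (18-20 h) at 10⁴ CFU/mL in TSB were applied to the gel surface for 24 h at 37°C. OD625 was compared with bare polystyrene: % non-viable = [1 − OD surface/OD control]×100.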

E. coli (ATCC 25922) = assay: Antibacterial assay on hydrogel surfaces; assay type: cell-based, Escherichia coli; conditions: 0.5, 1, 1.5 and 2 wt% hydrogels, 10^5 CFU/dm^2, 24 h, 37°C, n=3
Summary of the method: (§1)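 Gels (0.5–2 wt%) formed in wells by mixing peptide stocks in sterile water 1:1 with BTP buffer (100 mM, 300 mM NaCl, pH 7.4). They were held 3 h at 37°C, then equilibrated overnight under BTP (50 mM, 150 mM NaCl, pH 7.4), and the buffer was removed. Bacteria were grown overnight on blood agar, applied at 10^4 CFU/mL in TSB, and incubated 24 h at 37°C, with bare plastic as control. After a TSB wash, OD625 of the overlying solution was corrected for dilution and scattering. % non-viable = [1 − OD surface/OD control]×100; triplicate.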

S. aureus = assay: Antibacterial assay in the presence of Ca2+; assay type: cell-based, Staphylococcus aureus; conditions: 1 wt% hydrogel, 0, 0.1, 1, 10 and 20 mM Ca2+, 37°C, CFU count, n=3
S. aureus (ATCC 25923) = assay: Antibacterial assay on hydrogel surfaces; assay type: cell-based, Staphylococcus aureus; conditions: 0.5, 1, 1.5 and 2 wt% hydrogels, 10^5 CFU/dm^2, 24 h, 37°C, n=3
Summary of the method: as §1

E. coli [5] = assay: Antibacterial assay in the presence of Ca2+; assay type: cell-based, Escherichia coli; conditions: 1 wt% hydrogel, 0, 0.1, 1, 10 and 20 mM Ca2+, 37°C, CFU count, n=3
[6] = CD spectroscopy of folding and self-assembly; assay type: physicochemical
Summary of the method: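 Peptides were measured at 1 wt% in chilled water, or as chilled 2 wt% aqueous stock mixed 1:1 with BTP stock (100 mM, 300 mM NaCl, pH 7.4) and left to gel in the cell. Scans ran 200–260 nm at 37°C in a 0.1 mm quartz cell. Mean residue ellipticity was [θ] = (θobs/10lc)/r.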

| Substance | morphology of E. coli on gel surface by AFM (E. coli [1]) | hemolytic activity [2] | storage modulus (G') ([3]; 50 mM BTP, 150 mM NaCl, pH 7.4, 37°C, after 1 h, 6 rad/s) | recovery of initial mechanical rigidity after shear-thinning ([3]; 37°C, 1000% strain for 30 s, then 1 h at 6 rad/s) | live-dead result at the gel surface (cytostatic or cytotoxic) (P. aeruginosa) | live-dead result at the gel surface, short incubation, compared with 24 h (P. aeruginosa; 2 wt% hydrogel, 2 h incubation) | antibacterial activity of hydrogel surface against P. aeruginosa, in words ([4]; 0.5 wt% hydrogel) | antibacterial activity of hydrogel surface against P. aeruginosa, in words ([4]; 1.5 wt% hydrogel) | antibacterial activity of hydrogel surface against P. aeruginosa, in words ([4]; 2 wt% hydrogel) | antibacterial activity of hydrogel surface against E. coli, in words (E. coli (ATCC 25922)) | antibacterial activity (percent non-viable bacteria) in the presence of Ca2+ (S. aureus) | antibacterial activity of hydrogel surface against S. aureus, in words (S. aureus (ATCC 25923)) | antibacterial activity (percent non-viable bacteria) in the presence of Ca2+ (E. coli [5]) | hemolytic activity as a function of wt% [2] | folding/assembly state by CD ([6]; 1 wt% peptide in BTP buffer with NaCl, pH 7.4, 37°C) | folding/assembly state by CD ([6]; 1 wt% peptide in water, 37°C) |
| --- | --- | --- | --- | --- | --- | --- | --- | --- | --- | --- | --- | --- | --- | --- | --- | --- |
| VKVRVRVRV^DPPTRVRVRVKV [PEP6R] | membrane surface has collapsed and appears highly punctated | low hemolytic activity | increase in mechanical rigidty | about 90% | cytotoxic | identical | only marginally active | extremely potent | extremely potent | inhibit E. coli and S. aureus proliferation at all weight percentages; also recorded: quantitatively kills E. coli at all weight percents tested | progressively attenuated with increasing concentrations of Ca^2+ | inhibit E. coli and S. aureus proliferation at all weight percentages | progressively attenuated with increasing concentrations of Ca^2+ | – | – | – |
| VRVRVRVRV^DPPTRVRVRVRV-NH2 [PEP8R] | – | about 25% | – | – | – | – | – | – | – | capable of inhibiting both E. coli and S. aureus proliferation, irrespective of the peptide weight percentage used | – | capable of inhibiting both E. coli and S. aureus proliferation, irrespective of the peptide weight percentage used | – | decreases in a concentration dependent manner | folded and assembled into β-sheet structures | unfolded peptide |
